# Screening data from PubChem.
# This is a sample that favours compounds with a hit; in the whole collection about 3.9% have one here.
# CHRM1 PAM = human CHRM1 positive allosteric modulation | AID 588819 | activation, % at 3 µM | 360,000 tested, 0.088% active | P11229 | CHO-K1 hM1, Fluo-8 calcium fluorescence, ACh EC20; 0% = ACh EC20, 100% = maximal ACh; in the data active = activation above about 19%, passing the limit was not always enough
# Target sequence (P11229 whole entry, looked up): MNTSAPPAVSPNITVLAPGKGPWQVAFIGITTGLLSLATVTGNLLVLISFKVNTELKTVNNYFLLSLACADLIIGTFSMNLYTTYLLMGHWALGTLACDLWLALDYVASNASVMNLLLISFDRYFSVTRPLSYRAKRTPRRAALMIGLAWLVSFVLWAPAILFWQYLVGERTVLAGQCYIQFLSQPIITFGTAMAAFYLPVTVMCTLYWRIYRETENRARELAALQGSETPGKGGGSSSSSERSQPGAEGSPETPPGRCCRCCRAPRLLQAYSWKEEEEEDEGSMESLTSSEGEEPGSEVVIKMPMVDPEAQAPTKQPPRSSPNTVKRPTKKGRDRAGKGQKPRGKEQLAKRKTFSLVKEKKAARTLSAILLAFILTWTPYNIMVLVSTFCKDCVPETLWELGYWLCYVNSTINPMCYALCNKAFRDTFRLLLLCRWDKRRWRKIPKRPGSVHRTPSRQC
# CHRM1 agonist = activates human CHRM1 receptor; activation, % at 3 µM; P11229; AID 588814; CHO-K1 hM1, Fluo-8 calcium fluorescence, agonist mode; 0% DMSO, 100% acetylcholine EC100; 360,000 tested, 0.33% active;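 active = activation above the run's mean compound activation plus 3 SD, cut at about 16% in these data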;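 also: peak over basal fluorescence ratio within a 140 s kinetic read after compound addition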
# TAAR1 antagonist = human TAAR1 antagonism; Q96RJ0; CHO RD-HGA16 TAAR1, Fluo-8 calcium fluorescence, antagonist; inhibition, % at 3 µM; 360,000 tested, 1.5% active; AID 624466;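 active = inhibition above a per-plate cutoff, the mean inhibition of test compounds on that plate plus 3 SD, cut at about 49% in these data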
#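 Material: CHO RD-HGA16 cells bearing hTAAR1; compound dosing: one-point dosing, 3 µM nominal final; schedule: dye loading 75 min at 37 °C, then 30 min room temperature; measured by: calcium fluorescence with Fluo-8; control set: vehicle and agonist controls; replication: n of 1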
# TAAR1 ag = human TAAR1 agonism. Q96RJ0. CHO RD-HGA16 TAAR1, Fluo-8 calcium fluorescence; vehicle wells 0%, saturating PEA agonist 100%. activation, % at 3 µM. 360,000 tested, 0.99% active. AID 624467;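 active = activation above the mean activation of all test compounds in the run plus 3 SD, cut at about 38% in these data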
#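 System: CHO RD-HGA16 cells carrying human TAAR1 plus Gα16; Incubation: 17-24 h seeding, 75 min 37 °C dye, 30 min RT; Measured by: Fluo-8 fluorescence, 5 s baseline then 140 s kinetic read; Control set: DMSO and PEA EC100; Replication: single well for each compound.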
# HTR2A ag = agonists of mouse serotonin 5-HT2A receptor (HTR2A). P35363. CHO-K1 mHTR2A beta-arrestin complementation, luminescence; percent of 30 µM serotonin response. activation, % at 7.6 µM. 360,000 tested, 0.66% active;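 active = activation above a run cutoff, the mean activation of all tested compounds plus 3 SD, cut at about 14% in these data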
# CHRM1 antagonist = antagonists of human M1 muscarinic receptor; 360,000 tested, 1.3% active; CHO-K1 hM1, Fluo-8 calcium fluorescence, ACh EC80 antagonist; inhibition, % at 3 µM;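 active = percent inhibition above its own plate's cutoff, namely the mean of that plate's compound wells plus 3 SD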;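 also: peak over basal fluorescence ratio during 140 s after agonist addition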
# TAAR1 ag confirm = confirmation of human TAAR1 agonists. shares compounds with TAAR1 ag. CHO RD-HGA16 TAAR1, Fluo-8 calcium fluorescence; scaled: DMSO 0%, maximal phenethylamine 100%. activation, % at 3 µM. 2,400 tested, 82% active. AID 651783;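 active = activation above a cutoff set at the run's mean compound activation plus 3 SD, cut at about 39% in these data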
# Ga16 ag counter = counter-screen for TAAR1 agonists: nonselective agonists in parental cells; shares compounds with TAAR1 ag; CHO-Ga16 parental, Fluo-8 calcium fluorescence; normalized to maximal ATP response, DMSO zero; 2,400 tested, 50% active; activation, % at 3 µM; AID 651787;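 active = activation above the run cutoff, the mean activation over all tested wells plus 3 SD, cut at about 12% in these data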
# TAAR1 desensitize = human TAAR1 agonist that also desensitizes the receptor. shares compounds with TAAR1 ag. CHO RD-HGA16 hTAAR1, Fluo-8 calcium, beta-PEA response inhibition. inhibition, % at 3 µM. 2,400 tested, 46% active. AID 651951;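 active = inhibition above the run cutoff, the mean inhibition of all test compounds plus 3 SD, cut at about 49% in these data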;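 also: beta-PEA stimulus applied at its EC80; loss of beta-PEA calcium signal after compound pretreatment read as receptor desensitization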
# Ga16 antag count = nonselective Ga16 antagonist in TAAR1 agonist counter-screen; CHO-Ga16 ATP-induced calcium, Fluo-8 fluorescence; inhibition, % at 3 µM; 2,400 tested, 39% active; shares compounds with TAAR1 ag;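 active = inhibition above the plate's mean compound inhibition plus 3 SD, computed per plate, cut at about 22% in these data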
# Hits are given with their value; n = inactive; x = no result given.
SMILES,CHRM1 PAM,CHRM1 agonist,TAAR1 antagonist,TAAR1 ag,HTR2A ag,CHRM1 antagonist,TAAR1 ag confirm,Ga16 ag counter,TAAR1 desensitize,Ga16 antag count
Cc1cccc(OCC(=O)NNC(=O)c2cc3ccccc3oc2=O)c1,n,n,n,64,n,n,84,18,n,n
O=C(NCc1ccccc1)C(c1ccc(-c2ccccc2)cc1)N1CCN(CCN2CCOCC2)CC1 (configuration not stated),x,x,n,n,n,x,x,x,x,x
COc1ccc(OC)c(/C=C2/Sc3ccccc3C2=O)c1,n,25.0,61.4,73.6,n,n,n,28.6,n,50.3
Cc1cc(NS(=O)(=O)c2ccc(NC(=O)c3ccc([N+](=O)[O-])cc3)cc2)nc(C)n1,n,n,n,n,n,n,x,x,x,x
Cc1ccc(/C=N/Nc2nc(N3CCCCC3)nc(N3CCCCC3)n2)o1,n,n,n,n,n,n,x,x,x,x
CC1C(=O)C(C)C(c2cc(Cl)ccc2O)NC1c1cc(Cl)ccc1O (configuration not stated),n,n,n,n,n,n,x,x,x,x
O=C(CNC(=O)c1cccc(F)c1)OCCOc1cccc(Cl)c1,n,n,n,n,n,n,x,x,x,x
Cc1cc(C)c2c(=O)n(CC(=O)Nc3ccc(Br)c(C)c3)sc2n1,n,n,53,86,n,n,100,68,71,64
CCOc1cccc(-c2c(C(=O)N/N=C/c3cccs3)nnn2-c2nonc2N)c1,n,19.9,n,110.1,n,n,91.4,55.2,n,n
O=C(NC1CC1)C1=C[C@@H](c2c[nH]c3ccccc23)C[C@@H](OCc2ccc(CO)cc2)O1,n,n,n,n,n,n,x,x,x,x
NC(c1csc(Nc2ccc(C(F)(F)F)cn2)n1)C1CCCCC1 (configuration not stated),n,n,n,76,n,n,75,43,60,55
COc1cc(C2c3cc4c(cc3OC(NCCc3ccccc3)C2C)OCO4)cc(OC)c1OC (configuration not stated),n,n,91,97,n,n,97,n,100,n
COC(=O)[C@]12C[C@H](CC(=O)N3CCSCC3)C(=O)N(Cc3ccc4c(c3)OCO4)C1=C[C@H](COCc1ccccc1)O[C@@H]2C,x,x,n,n,x,x,x,x,x,x
O=C(Cn1nnc(N2CCCCC2)n1)NN=Cc1ccccc1O,x,x,n,48.8,x,x,63.9,n,n,n
Cc1ccc2[nH]c(=O)c(CN(CCc3ccccc3)C(c3nnnn3Cc3ccco3)C(C)C)cc2c1 (configuration not stated),n,n,n,71,n,n,62,n,n,n
CC1=C(C(=O)OCc2ccccc2)C(c2ccc(-c3ccccc3)cc2)NC(=O)N1CCCCCC(=O)O (configuration not stated),n,n,91.9,95.0,n,n,n,n,n,29.3
CCOC(=O)[C@]12CCC=C1N(Cc1ccccc1)C(=O)[C@H](CC(=O)NCCc1ccccc1OC)C2,x,x,52.3,69.7,n,x,91.3,n,75.4,n
O=S(=O)(NCc1ccc(F)cc1)c1ccc(Br)cc1Br,n,n,n,n,n,n,x,x,x,x
c1ccc(CN(CC2=NCCN2)c2ccccc2)cc1,n,n,n,66,n,n,92,n,67,n
O=C(COC(=O)c1ccc(S(=O)(=O)N2CCCC2)cc1)Nc1ccccc1,n,n,n,n,n,n,x,x,x,x
O=C(CSc1ccc(-c2ccc3c(c2)OCO3)nn1)Nc1nccs1,n,n,n,n,n,n,x,x,x,x
CCN(CC)C(CNC(=O)CSc1nnnn1-c1ccc(C)c(C)c1)c1ccco1 (configuration not stated),n,n,n,n,n,n,x,x,x,x
CCOc1cccc(-c2c(C(=O)N/N=C/c3ccoc3)nnn2-c2nonc2N)c1,n,n,n,83.3,n,n,73.1,32.3,n,n
CC(=O)N1CCN(Cc2nc3cc(NC(=O)NC4CCCCC4)ccc3n2C)CC1,n,n,n,n,n,n,x,x,x,x
O=C(CNC(=O)c1ccccc1F)N/N=C\C=C\c1ccccc1,n,n,n,42,n,n,67,n,56,n
SMILES,CHRM1 PAM,CHRM1 agonist,TAAR1 antagonist,TAAR1 ag,HTR2A ag,CHRM1 antagonist,TAAR1 ag confirm,Ga16 ag counter,TAAR1 desensitize,Ga16 antag count
Cc1ccccc1NC(=O)c1nnn(-c2ccc3c(c2)OCCO3)c1N,n,n,n,n,n,n,x,x,x,x
COc1cccc(NC(=O)COC(=O)COc2cccc3c2OC(C)(C)C3)c1,n,n,n,n,n,n,x,x,x,x
COc1cc(/C=C2\SC(=S)N(CC(=O)Nc3ccccn3)C2=O)cc(OC)c1OC,n,n,n,87,n,n,114,67,64,30
CC(C)CC(N)c1csc(Nc2ccc(C(F)(F)F)cn2)n1 (configuration not stated),n,n,n,58,n,n,54,22,n,26
Cc1cccc(NC(=O)c2ccc(N3C(=O)C4CCCCC4C3=O)cc2)c1C (configuration not stated),n,n,n,n,n,n,x,x,x,x
O=C(Nc1cccc(NC(=O)c2ccc(F)cc2)c1)c1ccc(F)cc1,n,n,n,46.6,n,n,n,n,n,n
O=C(NC(=S)NNC(=O)c1ccccc1[N+](=O)[O-])c1ccc(Br)cc1,n,n,n,n,n,n,x,x,x,x
CCOC(=O)c1c(NS(=O)(=O)c2cccc(OC)c2)sc2c1CCC2,n,n,n,55,n,n,64,54,n,26
O=C(Nc1ccccc1)Nc1ccc2ncoc2c1,n,n,n,59,n,n,88,n,61,n
O=C(CN1CCN(C(=O)c2cc(C3CC3)nn2-c2ccccc2)CC1)Nc1ccc(F)cc1,n,n,n,n,n,n,x,x,x,x
COc1ccc(C(CNC(=O)c2cccc(NS(=O)(=O)c3ccc(C)c(F)c3)c2)N(C)C)cc1 (configuration not stated),n,n,n,n,n,n,x,x,x,x
C=CCN(CC=C)S(=O)(=O)c1ccc2nc(NC(=O)C(C)C)sc2c1,n,23.9,n,39.5,n,n,69.1,30.6,n,n
COc1ccc(C(=O)NNC(=S)NC(=O)c2cc(-c3ccccc3)nc3ccccc23)cc1,n,n,88,128,n,n,122,94,95,73
O=C(O)Cc1cccc(=O)c(O)c1C(=O)O,n,n,x,x,n,n,x,x,x,x
O=C1NC(=S)SC1=Cc1ccc2c(c1)OCO2,n,n,n,n,n,n,x,x,x,x
